This note sets out measurements from the array DNA melting data of Ke et al. (doi:10.1101/2024.01.08.574731).

The nature of series [1]: folding enthalpy; higher = less favourable; fluorescence melt of hairpins on a sequencing array, two-state fit. The note with it: sodium 0.088 M. The essentials: (§1)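 Two-state fits, bootstrapped, provided melting temperature and folding enthalpy from Cy3 fluorescence normalised to pre-quench Cy3 and to control constructs. Library hairpins with annealed Cy3 and quencher oligos were imaged on a sequenced MiSeq flow cell in 50 mM Na-HEPES pH 8.0, 25 mM NaCl, at 2.5 °C intervals up to 60 °C. Four replicates were combined with inverse-variance weighting. A 9.35 °C upward shift was applied to fitted temperatures to match UV melts.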

Series [2] can be described thus: melting temperature; fluorescence melt of hairpins on a sequencing array, two-state fit, raised by 9.35 °C to match UV melts. The conditions noted are these: sodium 0.088 M. The essentials:
as §1

As to GGCCTAGGAAACTAAGCC (((.(((....))).))), in series [1], the folding enthalpy was -20.1 kcal/mol. In addition, the Tm in series [2] was determined as 38.2 °C.
On to GGTACAACGAAAGTTACC (((..(((....)))))), for which the folding enthalpy in series [1] is -17.3 kcal/mol. In series [2], the Tm was found to be 33.3 °C.
For GAGCAAGGAAACTTGCTC (((((((....))))))), in that order: -40.4 kcal/mol and 63.8 °C.
In the same order, the values of GCCCCTCGAAAGAGCGGC (((.(((....))).))) are -33 kcal/mol and 49.8 °C.
In the same order, the values of GATGCTGGAAACGGTATC (((.(.(....).).))) are -22.8 kcal/mol and 31.2 °C.
On to GCCATGCGAAAGCGTTGC ((.(.((....)).).)), for which the folding enthalpy in series [1] was -18.1 kcal/mol. For the same sequence, the Tm in series [2] came to 43.6 °C.
For GCGGCTGTCCGC ((((....)))), in that order: -28.3 kcal/mol and 57.9 °C.
For GATCTATGCCTAGATC ((((((....)))))), the folding enthalpy in series [1] was -33.3 kcal/mol. For the same sequence, in series [2], the Tm is 41 °C.
On to GGCGGGGGAAACTCCGCC (((((.(....).))))), for which the folding enthalpy in series [1] was -38 kcal/mol. The Tm in series [2] is 67.7 °C.
Take GTTAGAGGAAACCCTAAC (((((.(....).))))): in series [1], the folding enthalpy was -17.9 kcal/mol. Besides, in series [2], the Tm was determined as 31.9 °C.
For GTCCGGGCGAAAGCCGAC (((..(((....)))))), in that order: -11.1 kcal/mol and 44.3 °C.
For GGGATAGGAAACTGTTCC ((.(.((....)).).)), the folding enthalpy in series [1] was -16.5 kcal/mol. In addition, the Tm in series [2] was found to be 28.6 °C.
In the same order, the values of CCGAAGAAATTCGG (((((....))))) are -19.2 kcal/mol and 46.9 °C.
For GCAAAGCGAAAGCCTGGC ((.(.((....)).).)), in that order: -8.7 kcal/mol and 35 °C.
In the same order, the values of GCTACCGAAAGGTTCAGC ((((((....)))..))) are -16.3 kcal/mol and 35.5 °C.
Take GCCCAGCGAAAGCGGCGC ((.(.((....)).).)): the folding enthalpy in series [1] was -17 kcal/mol. Further, in series [2], the Tm is 64.5 °C.
In the same order, the values of GCGCAAGGAAACCTGCGC (((((.(....).))))) are -41.7 kcal/mol and 62.4 °C.
For GATCTGGCTCAGATC ((((((...)))))), in that order: -35.5 kcal/mol and 49.1 °C.
With GGCCACCGAAAGGTAGCC (((.(((....))).))), the folding enthalpy in series [1] was -38.3 kcal/mol. In series [2], the Tm was 57.5 °C.
Turning to GTACGCGAAAGCGCGTAC ((((((....)))..))), the folding enthalpy in series [1] was -25.7 kcal/mol. In addition, in series [2], the Tm came to 62.5 °C.
For GCGGCCCACCGC ((((....)))), in that order: -19.6 kcal/mol and 60 °C.
In the same order, the values of GCTGTGCGAAAGCTCAGC ((((.((....)).)))) are -36.8 kcal/mol and 68 °C.
In the same order, the values of GATCCCATGGGGATC ((((((...)))))) are -33.2 kcal/mol and 65.8 °C.
For GGCATGGGAAACCATGTC (.(((((....))))).), the folding enthalpy in series [1] was -26.6 kcal/mol. For the same sequence, the Tm in series [2] turned out to be 52.5 °C.
For CGGTCCGGAAACGGCCG (((.(((....)))))), in that order: -26.7 kcal/mol and 57.6 °C.
In the same order, the values of GCACCCGAAAGGGGCTGC ((((((....)))..))) are -17.9 kcal/mol and 65.3 °C.
As to GATACCGAAAGGTAAATC ((((((....)))..))), the folding enthalpy in series [1] is -13.5 kcal/mol. Further, in series [2], the Tm is 28.7 °C.
In the same order, the values of GCGTTTGCGAAAGCACGC (((..(((....)))))) are -22.6 kcal/mol and 55.2 °C.
Consider GAGTCCGAAAGGATACTC ((((((....)))..))), for which the folding enthalpy in series [1] was -17.9 kcal/mol. The Tm in series [2] is 38.6 °C.
For GGAGTCGGAAACGACTTC (.(((((....))))).), in that order: -25.6 kcal/mol and 55.5 °C.
For GTCTTCGAAAGAAGAGAC ((((((....)))..))), in that order: -16.7 kcal/mol and 36.5 °C.
In the same order, the values of GATCGGTTCCCGATC ((((((...)))))) are -39.3 kcal/mol and 59.3 °C.
As for CGTTCCGGAAACGGGACG (((.(((....))).))), the folding enthalpy in series [1] was -42.9 kcal/mol. Also, the Tm in series [2] turned out to be 57.6 °C.
In the same order, the values of GATGGGCCGAAAGGCATC (((..(((....)))))) are -9.87 kcal/mol and 34.8 °C.
For the sequence GTAAGTGGAAACACCTAC (((.(((....))).))), the folding enthalpy in series [1] is -16.8 kcal/mol. In series [2], the Tm stood at 29.2 °C.
For GATCAATTCGTTGATC ((((((....)))))), in that order: -37.8 kcal/mol and 48.6 °C.
For GCGATGGCGAAAGCCCGC (((..(((....)))))), in that order: -18.4 kcal/mol and 56.5 °C.
